Eight compounds from ChEMBL document CHEMBL1781968, “δ-Carbolines and their ring-opened analogs: synthesis and evaluation against fungal and bacterial opportunistic pathogens” (Eur J Med Chem, 2011) can be followed below.

The source made the active and inactive calls. No cut-off for these calls is given here.

The subject of data set [1] is Aspergillus fumigatus. The data set is described as follows: Antifungal activity against Aspergillus fumigatus ATCC 204305 at 20 ug/ml by NCCLS method. It counts as functional, organism-based. Summed up: (§1)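 Modified NCCLS microdilution for fungi. Samples in DMSO serially diluted with 0.9% saline, in duplicate, final concentrations from 20 μg/mL down. Inocula matched to 0.5 McFarland (630 nm) and diluted in Sabouraud dextrose broth. Growth, solvent and medium controls included. OD 530 nm read before and after incubation. IC50 from percent growth curve. MIC is no detectable growth. MFC is lowest concentration killing the organism.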

Data set [2] concerns Candida albicans. The data set is described as follows: Antifungal activity against Candida albicans ATCC 90028 by NCCLS method. It counts as functional, organism-based. Summed up:
as §1

In data set [3] the test system is Staphylococcus aureus. As to the kind of experiment: Antibacterial activity against methicillin-resistant Staphylococcus aureus ATCC 33591 by NCCLS method. It counts as functional, organism-based. In short, it runs like this: (§2)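 Broth microdilution (modified NCCLS). Samples in DMSO serially diluted in 0.9% saline, tested in duplicate, highest final concentration 20 μg/mL. Inoculum matched to 0.5 McFarland standard by absorbance at 630 nm, then diluted in cation-adjusted Mueller–Hinton broth. Growth, solvent and medium controls on each plate. Absorbance at 530 nm read before and after incubation. IC50 taken from percent growth versus concentration plot; MIC is lowest concentration with no detectable growth; MBC is lowest concentration killing the organism.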

In data set [4] the test system is Escherichia coli. As to the kind of experiment: Antibacterial activity against Escherichia coli by NCCLS method. It counts as functional, organism-based. Summed up:
(§3)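 Modified NCCLS broth microdilution. DMSO-dissolved samples serially diluted in 0.9% saline, tested in duplicate, final concentrations starting at 20 μg/mL. Inoculum set to 0.5 McFarland (absorbance 630 nm) and diluted in cation-adjusted Mueller–Hinton broth. Growth, solvent and medium controls on each plate. Read at 530 nm before and after incubation. IC50 from percent growth versus concentration. MIC is lowest concentration with no detectable growth.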

A short description of data set [5]: Cytotoxicity against african green monkey Vero cell after 48 hrs by neutral red uptake assay. It counts as cell-based. The settings on record: chlorocebus sabaeus, Vero cells; read-out: TC50. In short, it runs like this:
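VERO kidney fibroblasts seeded at 25,000 cells/well and incubated 24 h. Compounds added, highest concentration 10 μg/mL, then 48 h further incubation. Viable cells measured by neutral red assay. IC50 taken from growth-inhibition dose curves. Doxorubicin as positive control, DMSO as vehicle control.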

Data set [6] has as its system Staphylococcus aureus. As to the kind of experiment: Antibacterial activity against Staphylococcus aureus ATCC 29213 by NCCLS method. It counts as functional, organism-based. Summed up:
as §2

In data set [7] the test system is Mycobacterium intracellulare. The data set is described as follows: Antibacterial activity against Mycobacterium intracellular ATCC 23068 by alamar blue method. It counts as functional, organism-based. Summed up:
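Modified Alamar blue method (Franzblau). Samples in DMSO serially diluted in 0.9% saline, in duplicate, final concentrations starting at 20 μg/mL. Inoculum adjusted to 0.5 McFarland, then diluted in Middlebrook 7H9 with OADC enrichment plus 5% Alamar blue. Fluorescence read (ex 544/em 590 nm) before and after incubation. IC50 from percent growth versus concentration. MIC is no detectable growth.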
Background: The colour change of resazurin is a common sign of viable cells or microbes.

Data set [8] has as its system Cryptococcus neoformans. The data set is described as follows: Antifungal activity against Cryptococcus neoformans ATCC 90113 by NCCLS method. It counts as functional, organism-based. In short, it runs like this: as §1
Data set [9] relates to Escherichia coli. As to the kind of experiment: Antibacterial activity against Escherichia coli at 20 ug/ml by NCCLS method. It counts as functional, organism-based. Summed up:
as §3

The subject of data set [10] is Aspergillus fumigatus. The data set is described as follows: Antifungal activity against Aspergillus fumigatus ATCC 204305 by NCCLS method. It counts as functional, organism-based. Summed up: as §1

By MFC is commonly meant the lowest tested concentration that kills the fungus rather than only halting it. The IC50 is the concentration needed to halve the response being measured. A word on the MBC: it is the lowest tested concentration that kills the bacteria rather than only halting them. In general, MIC refers to the lowest concentration found to suppress growth.

For `C[n+]1cccc(N(CCCCCC2CCCCC2)c2ccc(F)cc2)c1.[I-]`, the outcome in data set [1] was inactive. This compound gave an MFC in data set [2] of more than 20 µg/mL. Besides, the 50% inhibitory concentration (IC50) was 3 µg/mL in data set [3], 18 µg/mL in [4], 0.7 µg/mL in data set [6] and 3.2 µg/mL in [7]. For the same compound, the MBC is 20 µg/mL in data set [3], more than 20 µg/mL in data set [4], 10 µg/mL in [6] and 10 µg/mL in [7]. The minimum inhibitory concentration (MIC) was 5 µg/mL in data set [3], more than 20 µg/mL in [4], 1.3 µg/mL in data set [6] and 5 µg/mL in data set [7]. Also, the CC50 at 48 h in data set [5] is more than 10 µg/mL.
On to `C[n+]1cccc2c1c1cc(C#N)ccc1n2CCCCCC1CCCCC1.[I-]`, for which the outcome in [1] and in data set [9] was inactive. In addition, the IC50 in [2] amounted to 19 µg/mL; in data set [8], 2.8 µg/mL; in data set [3], 5.8 µg/mL; in data set [6], 2.6 µg/mL; in data set [7] it was 2.1 µg/mL. The MFC in [2] was more than 20 µg/mL; in data set [8], 5 µg/mL. The MIC in [2] turned out to be 20 µg/mL; in data set [8] it was 5 µg/mL; in [3], 10 µg/mL; in data set [6] it was 5 µg/mL; in data set [7] it was 2.5 µg/mL. The minimum bactericidal concentration (MBC) in [3] was 20 µg/mL; in [6], 20 µg/mL; in [7] it was 5 µg/mL. Besides, in [5], the CC50 at 48 h was more than 10 µg/mL.
Consider `C[n+]1cccc(N(CCCCCC2CCCCC2)c2ccccc2C#N)c1.[I-]`, for which, in [3], the IC50 was 6.4 µg/mL, the MBC is 20 µg/mL and the MIC was 20 µg/mL. In data set [9], the outcome was inactive. In [6], the half-inhibitory concentration (IC50) turned out to be 1.3 µg/mL, the MBC amounted to 10 µg/mL and it took 2.5 µg/mL to inhibit growth (MIC). In data set [7], this compound displayed a half-inhibitory concentration (IC50) of 3.5 µg/mL, a minimum bactericidal concentration (MBC) of 20 µg/mL and an MIC of 5 µg/mL.
Consider `C[n+]1cccc(N(CCCCCC2CCCCC2)c2ccc(C#N)cc2)c1.[I-]`, for which the outcome in data set [1] and in data set [9] was inactive. The 50% inhibitory concentration (IC50) in data set [3] is 6.2 µg/mL; in data set [6], 2.5 µg/mL; in [7], 2.8 µg/mL. Also, the MBC is 20 µg/mL in data set [3], 20 µg/mL in data set [6] and 5 µg/mL in [7]. The values for the MIC in [3], in [6] and in [7] were 10 µg/mL, 5 µg/mL and 5 µg/mL, respectively. Further, in data set [5], the CC50 at 48 h is more than 10 µg/mL.
In the case of `COc1ccc(N(CCCCCC2CCCCC2)c2ccc[n+](C)c2)cc1.[I-]`, the outcome in data set [1] was inactive. Moreover, the half-maximal inhibitory concentration (IC50) in [3] was 1.9 µg/mL; in [4], 5.4 µg/mL; in [6] it was 0.3 µg/mL; in [7], 1 µg/mL. For the same compound, the minimum bactericidal concentration (MBC) in [3] was 10 µg/mL; in data set [4], more than 20 µg/mL; in data set [6], 10 µg/mL; in data set [7], 5 µg/mL. In addition, the MIC is 5 µg/mL in [3], more than 20 µg/mL in data set [4], 0.6 µg/mL in data set [6] and 1.3 µg/mL in [7]. Further, in [5], the CC50 at 48 h is more than 10 µg/mL.
In data set [3], `C[n+]1cccc(N(CCCCCC2CCCCC2)c2cccc(C#N)c2)c1.[I-]` registered a concentration for half-maximal inhibition (IC50) of 3.9 µg/mL, an MBC of 10 µg/mL and an MIC of 10 µg/mL. Further, in data set [9], the outcome was inactive. In [6], this compound had an IC50 of 0.8 µg/mL, an MBC of 20 µg/mL and a minimum inhibitory concentration (MIC) of 1.3 µg/mL. Further, in data set [7], it took 2 µg/mL to reach half-maximal inhibition (IC50), the MBC is 10 µg/mL and the minimal inhibitory concentration (MIC) is 2.5 µg/mL.
Turning to `COc1cccc(N(CCCCCC2CCCCC2)c2ccc[n+](C)c2)c1.[I-]`, in data set [3], 4.8 µg/mL corresponded to half-maximal inhibition (IC50), the MBC is 20 µg/mL and the MIC was 10 µg/mL. Moreover, in data set [9], the result was inactive. For the same compound, in data set [6], the concentration for half-maximal inhibition (IC50) was found to be 0.8 µg/mL, the minimal bactericidal concentration (MBC) came to 20 µg/mL and the lowest concentration to inhibit growth (MIC) was 1.3 µg/mL. Moreover, in [7], the IC50 came to 3.3 µg/mL, the minimum bactericidal concentration (MBC) came to 10 µg/mL and the MIC came to 5 µg/mL.
With `CSc1ccc2c(c1)c1c(ccc[n+]1C)n2CCCCCC1CCCCC1.[I-]`, the IC50 was determined as 13 µg/mL in [10]; 2.1 µg/mL in data set [2]; 0.3 µg/mL in data set [8]; 1.1 µg/mL in data set [3]; 5.6 µg/mL in data set [4]; 0.4 µg/mL in [6]. 0.7 µg/mL corresponded to half-maximal inhibition in data set [7] (IC50). The results for the MFC in [10], in [2] and in [8] were 20 µg/mL, 5 µg/mL and 0.6 µg/mL, respectively. The MIC is 20 µg/mL in data set [10]; 5 µg/mL in data set [2]; 0.6 µg/mL in [8]; 2.5 µg/mL in [3]; more than 20 µg/mL in data set [4]; 0.6 µg/mL in [6]. In addition, the MIC in [7] is 1.3 µg/mL. The MBC in data set [3] is 10 µg/mL; in data set [4], more than 20 µg/mL; in [6] it was 5 µg/mL; in data set [7] it was 2.5 µg/mL. Moreover, in [5], the CC50 at 48 h was more than 10 µg/mL.
